Data on ten compounds can be found in ChEMBL document CHEMBL1177787, “In vitro and in vivo antimalarial evaluation of semi-synthetic derivatives of gomphostenin” (Bioorg Med Chem Lett, 2010).

The term IC50 denotes the concentration that gives 50% inhibition. A low value points to higher potency. As a reminder, the inhibition in vivo is the relative decrease from the control value, in per cent.

Assay [1] relates to Plasmodium falciparum. Kind of assay: Antiplasmodial activity against chloroquine-sensitive Plasmodium falciparum MRC2 infected in human erythrocytes after 24 hrs by Giemsa staining. In kind it is functional, organism-based. To be noted: MRC2, 24 h. A digest of the protocol: (§1)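 Parasites grown in human B(+) erythrocytes in RPMI-1640 with 25 mM HEPES, 10% human AB(+) serum, 0.2% sodium bicarbonate, 5% CO2. Ring-stage cultures synchronized, parasitemia set to 1–1.5% with fresh RBC. Twofold serial dilutions (ethanol stock, final ethanol ≤0.5%), duplicate wells, 37 °C for 24 h. Giemsa smears: schizonts per 100 asexual parasites; inhibition = (1 − Nt/Nc) × 100; IC50 derived.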

The subject of assay [2] is Plasmodium falciparum. Kind of assay: Antiplasmodial activity against chloroquine-resistant Plasmodium falciparum RKL9 after 24 hrs by Giemsa staining. In kind it is functional, organism-based. To be noted: RKL9, 24 h. The method in brief:
as §1

For assay [3], the system named is Plasmodium berghei. Kind of assay: Antimalarial activity against chloroquine-sensitive Plasmodium berghei ANKA infected in Swiss mice (Mus musculus) assessed as suppression of parasitaemia at 50 mg/kg, perorally for 4 days measured on day 5 relative to control. Format: functional. To be noted: route oral. A digest of the protocol: (§2)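 Four-day suppressive test: Swiss albino mice inoculated i.p. on day 0 with 0.2 ml infected blood carrying about 1 × 10⁷ P. berghei ANKA parasitized RBC. Compounds suspended in saline with 0.5% Tween-80 and given orally from shortly after inoculation, day 0–3. Groups of five mice; the vehicle group was the negative control. Tail-blood thin films were read on day 4 (fifth day), counting parasitized cells per 600 erythrocytes.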

Assay [4] relates to Plasmodium berghei. Kind of assay: Antimalarial activity against chloroquine-sensitive Plasmodium berghei ANKA infected in Swiss mice (Mus musculus) assessed as suppression of parasitaemia at 150 mg/kg, perorally for 4 days measured on day 5 relative to control. In kind it is functional. The conditions noted are these: route oral. The method in brief: as §2
For assay [5], the system named is Plasmodium berghei. Kind of assay: Antimalarial activity against chloroquine-sensitive Plasmodium berghei ANKA infected in Swiss mice (Mus musculus) assessed as suppression of parasitaemia at 100 mg/kg, perorally for 4 days measured on day 5 relative to control. In kind it is functional. The conditions noted are these: route oral. A digest of the protocol:
as §2

In assay [6] the test system is Plasmodium berghei. Kind of assay: Antimalarial activity against chloroquine-sensitive Plasmodium berghei ANKA infected in Swiss mice (Mus musculus) assessed as parasitaemia at 100 mg/kg, perorally for 4 days measured on day 5. Format: functional. The conditions noted are these: route oral. The method in brief: as §2
Assay [7] has as its system Plasmodium berghei. Kind of assay: Antimalarial activity against chloroquine-sensitive Plasmodium berghei ANKA infected in Swiss mice (Mus musculus) assessed as parasitaemia at 150 mg/kg, perorally for 4 days measured on day 5. Format: functional. To be noted: route oral. A digest of the protocol:
as §2

Assay [8] deals with Plasmodium berghei. Kind of assay: Antimalarial activity against chloroquine-sensitive Plasmodium berghei ANKA infected in Swiss mice (Mus musculus) assessed as parasitaemia at 50 mg/kg, perorally for 4 days measured on day 5. To be noted: route oral. In kind it is functional. A digest of the protocol:
as §2

The subject of assay [9] is Plasmodium berghei. Kind of assay: Antimalarial activity against chloroquine-sensitive Plasmodium berghei ANKA infected in Swiss mice (Mus musculus) assessed as parasitaemia at 5 mg/kg, perorally for 4 days measured on day 5. Format: functional. To be noted: route oral. The method in brief: as §2
Assay [10] deals with Plasmodium berghei. Kind of assay: Antimalarial activity against chloroquine-sensitive Plasmodium berghei ANKA infected in Swiss mice (Mus musculus) assessed as suppression of parasitaemia at 5 mg/kg, perorally for 4 days measured on day 5 relative to control. In kind it is functional. The conditions noted are these: route oral. A digest of the protocol: as §2

For `CC1=CC(=O)C[C@H]2[C@](C)(CCC3=CCOC3=O)[C@H](COC(=O)OCc3ccccc3)CC[C@]12C`, the 50% inhibitory concentration (IC50) was found to be 42.2 µM in assay [1] and 43.9 µM in [2].
Consider `CC1=CC(=O)C[C@H]2[C@](C)(CCC3=CCOC3=O)[C@H](COCc3ccc(Cl)cc3)CC[C@]12C`, for which the 50% inhibitory concentration (IC50) in assay [1] is 14 µM; in [2], 18.8 µM.
Turning to `CC1=CC(=O)C[C@H]2[C@](C)(CCC3=CCOC3=O)[C@H](COC(=O)C(C)(C)C)CC[C@]12C`, the IC50 in assay [1] is 78.5 µM; in assay [2], 84.9 µM.
In the case of `COc1ccc(COC(=O)OC[C@@H]2CC[C@]3(C)C(C)=CC(=O)C[C@H]3[C@]2(C)CCC2=CCOC2=O)cc1`, the IC50 in assay [1] is 37.6 µM; in assay [2], 47.7 µM.
Regarding `CC1=CC(=O)C[C@H]2[C@](C)(CCC3=CCOC3=O)[C@H](COCc3ccc(F)cc3)CC[C@]12C`, the inhibition in vivo at 50 mg/kg in [3] was found to be 21.7%. For the same compound, the concentration for half-maximal inhibition (IC50) in assay [1] was 8.3 µM; in assay [2] it was 8.1 µM. Moreover, in [4], the inhibition in vivo at 150 mg/kg is 69.4%. Also, the inhibition in vivo at 100 mg/kg in assay [5] amounted to 33.2%. Further, the Activity in assay [6] came out at 22.3%; in assay [7], 10.3%; in [8], 26.4%.
With `CC1=CC(=O)C[C@H]2[C@](C)(CCC3=CCOC3=O)[C@H](COS(C)(=O)=O)CC[C@]12C`, the values for the IC50 in assay [1] and in [2] were 69.9 µM and 73.3 µM, respectively.
As for `COC[C@@H]1CC[C@]2(C)C(C)=CC(=O)C[C@H]2[C@]1(C)CCC1=CCOC1=O`, the IC50 in assay [1] was determined as 94.4 µM; in assay [2], 88.9 µM.
As to `CC1=CC(=O)C[C@H]2[C@](C)(CCC3=CCOC3=O)[C@H](COCc3ccc(C(F)(F)F)cc3)CC[C@]12C`, the inhibition in vivo at 50 mg/kg in assay [3] amounted to 48.4%. The half-maximal inhibitory concentration (IC50) in assay [1] is 4.8 µM; in assay [2], 4.4 µM. Also, in assay [4], the inhibition in vivo at 150 mg/kg is 65.9%. Besides, the inhibition in vivo at 100 mg/kg in assay [5] worked out at 63.2%. Besides, the values for the Activity in assay [6], in [7] and in [8] were 12.4%, 11.5% and 17.5%, respectively.
Regarding `CC1=CC(=O)C[C@H]2[C@](C)(CCC3=CCOC3=O)[C@H](COS(=O)(=O)c3ccc(C)cc3)CC[C@]12C`, the figures for the IC50 in assay [1] and in assay [2] were 26.1 µM and 45.8 µM, respectively.
With `CCN(CC)CCCC(C)Nc1ccnc2cc(Cl)ccc12.O=P(O)(O)O.O=P(O)(O)O` (configuration not stated) [CHLOROQUINE PHOSPHATE], in assay [9], the Activity came to 1.07%. The inhibition in vivo at 5 mg/kg in [10] stood at 96.8%.
